In ChEMBL document CHEMBL1154400, “Pharmacokinetics of single- and multiple-dose oral clarithromycin in soft tissues determined by microdialysis” (Antimicrob Agents Chemother, 2007):

Experiments:
[1] = Terminal half life in fasting human interstitial-space fluid of subcutaneous adipose tissue at 250 mg, po; format: ADME, organism-based; details: read-out: beta t1/2 (converted)
Summary of the method: (§1)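 Healthy male volunteers aged 25-37 y, fasting; single oral 250 mg tablet after 60-min probe equilibration. Microdialysis probes in skeletal muscle and subcutaneous adipose tissue, perfused with Ringer's at 1.5 µl/min; dialysate and antecubital venous blood sampled every 20 min to 4 h, then every 30 min to 8 h. HPLC assay. Interstitial concentration = 100 x Cdialysate/recovery.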

[2] = Tmax in human plasma unbound fraction at 500 mg, po, bid for 3 to 5 days; format: ADME, organism-based
Summary of the method: (§2)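 Free plasma concentrations obtained by applying each volunteer's measured protein binding to total plasma concentrations, measured by HPLC after the 250 mg single dose or the 500 mg b.i.d. steady-state dose, with sampling over 8 h.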

[3] = Protein binding in human plasma at 250 mg, po; format: ADME, organism-based; details: read-out: PPB (converted)
Summary of the method: (§3)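 Plasma ultrafiltration done for each volunteer on samples taken 80 and 180 min post-dose, after both the single dose and at steady state. 300 µl aliquots spun through 5,000-MW-cutoff regenerated-cellulose filters at 5,000 x g, 30 min, ambient temperature. Ultrafiltrate concentrations corrected for 5% mean membrane binding. Binding (%) = 100 - 100 x Cultrafiltrate corr/Cplasma total.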

[4] = Terminal half life in fasting human plasma at 250 mg, po; format: ADME, organism-based; details: read-out: beta t1/2 (converted); summary of the method: as §1
[5] = Ratio of AUC (0 to 24 hrs) in human interstitial-space fluid of skeletal muscle to free AUC (0 to 24 hrs) in human plasma at 500 mg, po bid
[6] = Tmax in fasting human interstitial-space fluid of skeletal muscle at 250 mg, po; format: ADME, organism-based, Muscle tissue; summary of the method: as §1
[7] = Cmax in human interstitial-space fluid of subcutaneous adipose tissue at 500 mg, po, bid for 3 to 5 days; format: ADME, organism-based
Summary of the method: (§4)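 Oral clarithromycin 500 mg b.i.d. for 3-5 days, starting 12 h after a single 250 mg dose; last dose given supervised on the morning of day 2 after a baseline blood draw and a 2-h trough dialysate. Sampling as on day 1: microdialysis of muscle and adipose tissue plus venous plasma over 8 h, HPLC. Dialysate concentrations corrected for individual recovery.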

[8] = AUC (0 to 8 hrs) in human interstitial-space fluid of skeletal muscle at 500 mg, po, bid for 3 to 5 days; format: ADME, organism-based, Muscle tissue; parameters: dose 500 mg, time < 8 hr, route oral; summary of the method: as §4
[9] = Ratio of AUC (0 to 24 hrs) in fasting human interstitial-space fluid of subcutaneous adipose tissue to free AUC (0 to 24 hrs) in fasting human plasma at 250 mg, po; format: ADME, organism-based; details: read-out: Ratio AUC
Summary of the method: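 AUC0-8, AUC0-12 and AUC0-24 by the linear trapezoidal rule. Values at 12 h and 24 h extrapolated as C8 x e^(-kel x t) from the 8-h concentration. At steady state, AUC0-24 = AUC0-12 x 2. Tissue-to-free-plasma ratios use free plasma AUC, from each subject's own protein binding.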

[10] = Tmax in human plasma at 500 mg, po, bid for 3 to 5 days; format: ADME, organism-based; summary of the method: as §4
[11] = AUC (0 to 24 hrs) in fasting human interstitial-space fluid of skeletal muscle at 250 mg, po; format: ADME, organism-based, Muscle tissue; parameters: time < 24 hr, dose 250 mg, route oral; summary of the method: as §1
[12] = Total clearance in fasting human plasma at 250 mg, po; format: ADME, organism-based
[13] = Drug uptake in human adipose tissue assessed as in vivo drug recovery by microdialysis; format: ADME, organism-based
Summary of the method: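 Retrodialysis after the 8-h sampling: clarithromycin 5 mg/liter added to the Ringer's perfusate (1.5 µl/min). Recovery (%) = 100 - 100 x Cdialysate/Cperfusate, taken as the mean of two measurements per subject, in muscle and adipose tissue probes.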

[14] = Protein binding in human plasma at 500 mg, po bid for 3 to 5 days; format: ADME, organism-based; details: read-out: PPB (converted); summary of the method: as §3
Homo sapiens [15] = experiment: Free AUC (0 to 24 hrs) in fasting human plasma at 250 mg, po; format: ADME, organism-based; details: in vivo
[16] = AUC (0 to 24 hrs) in human plasma at 500 mg, po, bid for 3 to 5 days; format: ADME, organism-based; parameters: time < 24 hr, dose 500 mg, route oral; summary of the method: as §4
Homo sapiens [17] = experiment: Free Cmax in human plasma at 500 mg, po, bid for 3 to 5 days; format: ADME, organism-based; details: in vivo; summary of the method: as §2
[18] = Cmax in human plasma at 500 mg, po, bid for 3 to 5 days; format: ADME, organism-based; parameters: dose 500 mg, route oral; summary of the method: as §4
[19] = Terminal half life in human plasma at 500 mg, po, bid for 3 to 5 days; format: ADME, organism-based; details: read-out: beta t1/2 (converted); summary of the method: as §4
[20] = Terminal half life in fasting human plasma unbound fraction at 250 mg, po; format: ADME, organism-based; details: read-out: beta t1/2 (converted); summary of the method: as §2
Homo sapiens [21] = experiment: Volume of distribution at steady state in human plasma at 500 mg, po, bid for 3 to 5 days; format: ADME, organism-based; details: in vivo
Summary of the method: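 Healthy male volunteers (n=7, 25–37 y) took clarithromycin 500 mg orally b.i.d. for 3–5 days, with the last dose supervised. Venous blood (lithium heparin) was sampled every 20 min over 0–4 h and every 30 min over 4–8 h, and plasma was assayed by HPLC. Vss = CL × MRT, with CL = dose × F/AUC0-∞ and F taken as 55%. AUCs were calculated by the linear trapezoidal rule.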

[22] = AUC (0 to 8 hrs) in human plasma at 500 mg, po, bid for 3 to 5 days; format: ADME, organism-based; parameters: dose 500 mg, time < 8 hr, route oral; summary of the method: as §4
[23] = Ratio of AUC (0 to 24 hrs) in human interstitial-space fluid of subcutaneous adipose tissue to free AUC (0 to 24 hrs) in human plasma at 500 mg, po bid
[24] = Terminal half life in human subcutaneous interstitial-space fluid of adipose tissue at 500 mg, po, bid for 3 to 5 days; format: ADME, organism-based; details: read-out: beta t1/2 (converted); summary of the method: as §4
[25] = AUC (0 to 24 hrs) in human interstitial-space fluid of skeletal muscle at 500 mg, po, bid for 3 to 5 days; format: ADME, organism-based, Muscle tissue; parameters: dose 500 mg, time < 24 hr, route oral; summary of the method: as §4
[26] = Terminal half life in fasting human interstitial-space fluid of skeletal muscle at 250 mg, po; format: ADME, organism-based, Muscle tissue; details: read-out: beta t1/2 (converted); summary of the method: as §1

CC[C@H]1OC(=O)[C@H](C)[C@@H](O[C@H]2C[C@@](C)(OC)[C@@H](O)[C@H](C)O2)[C@H](C)[C@@H](O[C@@H]2O[C@H](C)C[C@H](N(C)C)[C@H]2O)[C@](C)(OC)C[C@@H](C)C(=O)[C@H](C)[C@@H](O)[C@]1(C)O [CLARITHROMYCIN]
half-life [1]: 2.4 h
Tmax [2]: 3.2 h
fraction unbound [3]: 0.287
half-life [4]: 1.9 h
Kp uu [5]: 0.41
Tmax [6]: 3 h
Cmax [7]: 230 ng/mL
AUC at 8 h [8]: 920 ng·h/mL
Kp uu [9]: 0.29
Tmax [10]: 3.2 h
AUC(0-t) at 24 h [11]: 480 ng·h/mL
CL/F [12]: 620 mL/min
Activity [13]: 57.7%
fraction unbound [14]: 0.231
fAUC (Homo sapiens [15]): 1210 ng·h/mL
AUC at 24 h [16]: 26800 ng·h/mL
fCmax (Homo sapiens [17]): 0.58 mg/L
Cmax [18]: 2210 ng/mL
half-life [19]: 3.7 h
half-life [20]: 1.9 h
Vdss (Homo sapiens [21]): 126.5 L
AUC at 8 h [22]: 10600 ng·h/mL
Kp uu [23]: 0.39
half-life [24]: 3.4 h
AUC at 24 h [25]: 2420 ng·h/mL
half-life [26]: 3.1 h
